# Laboratory results: ChEMBL document CHEMBL3098105, “7,7'-Diazaindirubin--a small molecule inhibitor of casein kinase 2 in vitro and in cells” (Bioorg Med Chem, 2014)
# Activity calls are given as the source filed them. The rule behind the calls is not given here.
# Tests used:
# [1] = biological target: T1, Aurora kinase A (Homo sapiens) (UniProt O14965); assay: Inhibition of Aurora-A (unknown origin) assessed as residual activity at 1 uM relative to control
# T1 sequence (whole entry): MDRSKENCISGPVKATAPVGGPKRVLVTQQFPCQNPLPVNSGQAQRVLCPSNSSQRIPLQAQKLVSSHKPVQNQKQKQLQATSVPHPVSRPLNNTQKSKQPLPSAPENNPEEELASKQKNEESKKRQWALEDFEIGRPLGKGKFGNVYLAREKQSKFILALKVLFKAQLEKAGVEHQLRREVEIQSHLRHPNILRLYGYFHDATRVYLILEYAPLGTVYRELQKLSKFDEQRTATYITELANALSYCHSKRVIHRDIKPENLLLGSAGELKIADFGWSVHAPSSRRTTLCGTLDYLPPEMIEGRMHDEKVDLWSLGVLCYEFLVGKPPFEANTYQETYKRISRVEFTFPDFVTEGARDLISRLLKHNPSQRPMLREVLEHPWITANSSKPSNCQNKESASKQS
# MDA-MB-468 = assay: Antiproliferative activity against human MDA-MB-468 cells after 3 days by sulforhodamine B assay; format: functional; details: MDA-MB-468, 72 h
# Procedure, shortened: (§1)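 Tested in the NCI 60 cell line panel. GI50 is the concentration giving 50% inhibition of cell growth, and values are the mean of two series of tests.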
# A498 = assay: Antiproliferative activity against human A498 cells after 3 days by sulforhodamine B assay; format: functional; details: A498, 72 h; procedure, shortened: as §1
# [2] = Antiproliferative activity against human OVCAR5 cells after 3 days by sulforhodamine B assay; format: functional; details: OVCAR-5, 72 h; procedure, shortened: as §1
# MDA-MB-435 = assay: Antiproliferative activity against human MDA-MB-435 cells after 3 days by sulforhodamine B assay; format: functional; details: MDA-MB-435, 72 h; procedure, shortened: as §1
# SNB-19 = assay: Antiproliferative activity against human SNB19 cells after 3 days by sulforhodamine B assay; format: functional; details: SNB-19, 72 h
# KM12 = assay: Antiproliferative activity against human KM12 cells after 3 days by sulforhodamine B assay; format: functional; details: KM12, 72 h; procedure, shortened: as §1
# NCI-H522 = assay: Antiproliferative activity against human NCI-H522 cells after 3 days by sulforhodamine B assay; format: functional; details: NCI-H522, 72 h; procedure, shortened: as §1
# MCF7 [3] = assay: Cell cycle arrest in human MCF7 cells assessed as accumulation at sub-G1 phase at 0.25 uM after 24 hrs using propidium iodide staining by FACS analysis (reference value: 0.17%); format: functional
# [4] = biological target: Serine/threonine-protein kinase WNK2 (Homo sapiens) (UniProt Q9Y3S1); assay: Inhibition of human WNK2 assessed as residual activity at 1 uM relative to control
# [5] = biological target: Tyrosine-protein kinase SYK (Homo sapiens) (UniProt P43405); assay: Inhibition of human Syk assessed as residual activity at 1 uM relative to control
# [6] = biological target: Mitogen-activated protein kinase 13 (Homo sapiens) (UniProt O15264); assay: Inhibition of human SAPK4 assessed as residual activity at 1 uM relative to control
# [7] = biological target: Mitogen-activated protein kinase 11 (Homo sapiens) (UniProt Q15759); assay: Inhibition of human SAPK2beta assessed as residual activity at 1 uM relative to control
# [8] = Antiproliferative activity against human HOP92 cells after 3 days by sulforhodamine B assay; format: functional; details: HOP-92, 72 h; procedure, shortened: as §1
# MCF7 [9] = assay: Cell cycle arrest in human MCF7 cells assessed as accumulation at G1 phase at 0.25 uM after 24 hrs using propidium iodide staining by FACS analysis (reference value: 57.74%); format: functional
# [10] = biological target: Casein kinase II (Homo sapiens) (UniProt P67870+P68400+P19784); assay: Inhibition of CK2 in human MCF7 cells assessed as reduction of Akt phosphorylation at S473 at 1 uM after 30 mins by Western blot analysis; format: cell-based
# Procedure, shortened: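 MCF7 cells were grown at 37 °C and 5% CO2 in DMEM with 10% heat-inactivated FBS and penicillin/streptomycin. Cells were exposed to 1 µM for the indicated times, with DMSO as the untreated control. Extracts were made in urea lysis buffer, and 20–40 µg protein was run on 10% SDS–PAGE. Blots were probed with primary antibodies (1:1000, overnight, 4 °C) and read by ECL, with β-actin as loading control.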
# [11] = biological target: Serine/threonine-protein kinase pim-1 (Homo sapiens) (UniProt P11309); assay: Inhibition of human Pim-1 assessed as residual activity at 1 uM relative to control
# [12] = biological target: 3-phosphoinositide-dependent protein kinase 1 (Homo sapiens) (UniProt O15530); assay: Inhibition of human PDK1 assessed as residual activity at 1 uM relative to control
# [13] = biological target: Serine/threonine-protein kinase NLK (Homo sapiens) (UniProt Q9UBE8); assay: Inhibition of human NLK assessed as residual activity at 1 uM relative to control
# [14] = biological target: Serine/threonine-protein kinase 4 (Homo sapiens) (UniProt Q13043); assay: Inhibition of human MST1 assessed as residual activity at 1 uM relative to control
# [15] = biological target: Myosin light chain kinase, smooth muscle (Homo sapiens) (UniProt Q15746); assay: Inhibition of human MLCK assessed as residual activity at 1 uM relative to control
# [16] = biological target: Mitogen-activated protein kinase 1 (Homo sapiens) (UniProt P28482); assay: Inhibition of human MAPK1 assessed as residual activity at 1 uM relative to control
# [17] = biological target: Serine/threonine-protein kinase STK11 (Homo sapiens) (UniProt Q15831); assay: Inhibition of human LKB1 assessed as residual activity at 1 uM relative to control
# [18] = biological target: Insulin receptor-related protein (Homo sapiens) (UniProt P14616); assay: Inhibition of human IRR assessed as residual activity at 1 uM relative to control
# [19] = biological target: Tyrosine-protein kinase HCK (Homo sapiens) (UniProt P08631); assay: Inhibition of human Hck assessed as residual activity at 1 uM relative to control
# [20] = biological target: G protein-coupled receptor kinase 5 (Homo sapiens) (UniProt P34947); assay: Inhibition of human GRK5 assessed as residual activity at 1 uM relative to control
# [21] = biological target: Ephrin type-B receptor 3 (Homo sapiens) (UniProt P54753); assay: Inhibition of human EphB3 assessed as residual activity at 1 uM relative to control
# [22] = biological target: CDK9/cyclin T1 (Homo sapiens) (UniProt O60563+P50750); assay: Inhibition of human CDK9/cyclin T1 assessed as residual activity at 1 uM relative to control; format: protein-complex assay
# [23] = biological target: Serine/threonine-protein kinase BRSK2 (Homo sapiens) (UniProt Q8IWQ3); assay: Inhibition of human BrSK2 assessed as residual activity at 1 uM relative to control
# [24] = biological target: Tyrosine-protein kinase Fgr (Homo sapiens) (UniProt P09769); assay: Inhibition of FGR (unknown origin) assessed as residual activity at 10 uM relative to control
# [25] = biological target: Epidermal growth factor receptor (Homo sapiens) (UniProt P00533); assay: Inhibition of EGF-R (unknown origin) assessed as residual activity at 10 uM relative to control
# [26] = biological target: Aurora kinase B (Homo sapiens) (UniProt Q96GD4); assay: Inhibition of Aurora-B (unknown origin) assessed as residual activity at 10 uM relative to control
# Sequence of Serine/threonine-protein kinase WNK2 (Homo sapiens) (Q9Y3S1 whole entry): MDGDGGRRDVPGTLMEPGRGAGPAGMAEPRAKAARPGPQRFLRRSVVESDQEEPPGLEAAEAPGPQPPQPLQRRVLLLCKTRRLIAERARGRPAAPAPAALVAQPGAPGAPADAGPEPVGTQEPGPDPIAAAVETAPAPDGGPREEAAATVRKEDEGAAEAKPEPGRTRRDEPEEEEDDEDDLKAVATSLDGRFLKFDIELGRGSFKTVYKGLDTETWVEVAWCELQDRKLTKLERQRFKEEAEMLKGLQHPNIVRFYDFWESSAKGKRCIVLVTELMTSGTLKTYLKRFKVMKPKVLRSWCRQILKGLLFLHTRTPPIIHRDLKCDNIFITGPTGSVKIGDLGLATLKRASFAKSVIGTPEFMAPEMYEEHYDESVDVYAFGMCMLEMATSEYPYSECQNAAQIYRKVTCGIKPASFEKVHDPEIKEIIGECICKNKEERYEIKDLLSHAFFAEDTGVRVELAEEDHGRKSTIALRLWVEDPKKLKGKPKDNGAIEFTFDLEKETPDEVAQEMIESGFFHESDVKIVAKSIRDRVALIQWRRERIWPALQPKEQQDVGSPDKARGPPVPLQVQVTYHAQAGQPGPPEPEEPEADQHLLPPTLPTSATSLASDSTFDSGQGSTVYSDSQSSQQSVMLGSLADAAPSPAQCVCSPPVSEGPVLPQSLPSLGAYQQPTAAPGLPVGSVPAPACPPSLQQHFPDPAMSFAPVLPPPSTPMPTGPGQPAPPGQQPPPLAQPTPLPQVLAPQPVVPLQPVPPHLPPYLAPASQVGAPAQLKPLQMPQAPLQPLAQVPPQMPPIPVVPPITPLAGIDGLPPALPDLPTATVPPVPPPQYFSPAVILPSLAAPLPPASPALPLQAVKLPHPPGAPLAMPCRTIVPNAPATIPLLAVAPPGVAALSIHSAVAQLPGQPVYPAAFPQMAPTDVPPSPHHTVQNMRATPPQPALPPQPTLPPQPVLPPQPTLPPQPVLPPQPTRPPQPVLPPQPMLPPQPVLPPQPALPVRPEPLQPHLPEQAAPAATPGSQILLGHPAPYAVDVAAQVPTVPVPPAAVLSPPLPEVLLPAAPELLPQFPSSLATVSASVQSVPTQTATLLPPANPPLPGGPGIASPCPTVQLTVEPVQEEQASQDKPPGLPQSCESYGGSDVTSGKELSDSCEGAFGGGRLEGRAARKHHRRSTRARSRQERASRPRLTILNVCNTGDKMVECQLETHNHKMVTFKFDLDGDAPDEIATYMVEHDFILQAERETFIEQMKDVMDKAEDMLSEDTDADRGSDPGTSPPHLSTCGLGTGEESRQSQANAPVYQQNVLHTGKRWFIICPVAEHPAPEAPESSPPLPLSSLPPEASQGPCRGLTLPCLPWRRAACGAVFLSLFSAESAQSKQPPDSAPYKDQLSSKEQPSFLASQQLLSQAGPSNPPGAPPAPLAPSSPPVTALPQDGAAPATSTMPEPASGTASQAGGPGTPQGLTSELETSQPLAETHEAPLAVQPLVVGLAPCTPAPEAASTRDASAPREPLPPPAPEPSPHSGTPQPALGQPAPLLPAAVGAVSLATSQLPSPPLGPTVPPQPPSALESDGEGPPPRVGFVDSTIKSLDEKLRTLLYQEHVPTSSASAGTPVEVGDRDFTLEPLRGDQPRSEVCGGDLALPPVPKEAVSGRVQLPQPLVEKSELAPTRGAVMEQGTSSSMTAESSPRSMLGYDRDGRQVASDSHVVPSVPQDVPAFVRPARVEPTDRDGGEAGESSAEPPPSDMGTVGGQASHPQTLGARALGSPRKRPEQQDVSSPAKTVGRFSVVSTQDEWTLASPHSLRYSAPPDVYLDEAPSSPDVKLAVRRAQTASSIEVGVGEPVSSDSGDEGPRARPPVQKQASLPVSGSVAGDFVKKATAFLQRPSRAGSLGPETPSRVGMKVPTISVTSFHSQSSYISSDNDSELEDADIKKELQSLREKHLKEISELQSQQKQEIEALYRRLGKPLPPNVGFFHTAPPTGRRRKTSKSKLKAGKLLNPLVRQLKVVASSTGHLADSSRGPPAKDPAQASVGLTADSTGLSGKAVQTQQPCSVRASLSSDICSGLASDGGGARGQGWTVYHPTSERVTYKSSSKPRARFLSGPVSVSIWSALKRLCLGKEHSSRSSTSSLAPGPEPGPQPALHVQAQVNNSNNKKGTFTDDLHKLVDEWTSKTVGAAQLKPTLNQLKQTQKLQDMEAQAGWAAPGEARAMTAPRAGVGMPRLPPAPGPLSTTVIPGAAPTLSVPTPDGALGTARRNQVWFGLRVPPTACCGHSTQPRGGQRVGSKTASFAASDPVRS
# Sequence of 3-phosphoinositide-dependent protein kinase 1 (Homo sapiens) (O15530 whole entry): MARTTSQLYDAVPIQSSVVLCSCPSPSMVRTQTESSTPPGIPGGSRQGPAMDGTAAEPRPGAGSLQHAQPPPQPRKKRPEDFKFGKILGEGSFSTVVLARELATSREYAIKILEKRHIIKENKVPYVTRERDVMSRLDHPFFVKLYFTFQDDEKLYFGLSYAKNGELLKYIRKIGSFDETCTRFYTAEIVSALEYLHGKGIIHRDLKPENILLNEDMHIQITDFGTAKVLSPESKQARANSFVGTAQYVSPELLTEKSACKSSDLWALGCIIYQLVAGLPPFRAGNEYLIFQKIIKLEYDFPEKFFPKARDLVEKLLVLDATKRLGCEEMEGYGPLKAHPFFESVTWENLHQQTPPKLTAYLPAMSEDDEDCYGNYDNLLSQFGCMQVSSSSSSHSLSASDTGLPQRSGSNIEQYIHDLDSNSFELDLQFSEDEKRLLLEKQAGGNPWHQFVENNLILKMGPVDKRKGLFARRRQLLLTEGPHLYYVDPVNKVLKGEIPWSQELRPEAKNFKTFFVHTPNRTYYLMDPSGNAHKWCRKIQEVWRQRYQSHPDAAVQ
# Sequence of Myosin light chain kinase, smooth muscle (Homo sapiens) (Q15746 whole entry): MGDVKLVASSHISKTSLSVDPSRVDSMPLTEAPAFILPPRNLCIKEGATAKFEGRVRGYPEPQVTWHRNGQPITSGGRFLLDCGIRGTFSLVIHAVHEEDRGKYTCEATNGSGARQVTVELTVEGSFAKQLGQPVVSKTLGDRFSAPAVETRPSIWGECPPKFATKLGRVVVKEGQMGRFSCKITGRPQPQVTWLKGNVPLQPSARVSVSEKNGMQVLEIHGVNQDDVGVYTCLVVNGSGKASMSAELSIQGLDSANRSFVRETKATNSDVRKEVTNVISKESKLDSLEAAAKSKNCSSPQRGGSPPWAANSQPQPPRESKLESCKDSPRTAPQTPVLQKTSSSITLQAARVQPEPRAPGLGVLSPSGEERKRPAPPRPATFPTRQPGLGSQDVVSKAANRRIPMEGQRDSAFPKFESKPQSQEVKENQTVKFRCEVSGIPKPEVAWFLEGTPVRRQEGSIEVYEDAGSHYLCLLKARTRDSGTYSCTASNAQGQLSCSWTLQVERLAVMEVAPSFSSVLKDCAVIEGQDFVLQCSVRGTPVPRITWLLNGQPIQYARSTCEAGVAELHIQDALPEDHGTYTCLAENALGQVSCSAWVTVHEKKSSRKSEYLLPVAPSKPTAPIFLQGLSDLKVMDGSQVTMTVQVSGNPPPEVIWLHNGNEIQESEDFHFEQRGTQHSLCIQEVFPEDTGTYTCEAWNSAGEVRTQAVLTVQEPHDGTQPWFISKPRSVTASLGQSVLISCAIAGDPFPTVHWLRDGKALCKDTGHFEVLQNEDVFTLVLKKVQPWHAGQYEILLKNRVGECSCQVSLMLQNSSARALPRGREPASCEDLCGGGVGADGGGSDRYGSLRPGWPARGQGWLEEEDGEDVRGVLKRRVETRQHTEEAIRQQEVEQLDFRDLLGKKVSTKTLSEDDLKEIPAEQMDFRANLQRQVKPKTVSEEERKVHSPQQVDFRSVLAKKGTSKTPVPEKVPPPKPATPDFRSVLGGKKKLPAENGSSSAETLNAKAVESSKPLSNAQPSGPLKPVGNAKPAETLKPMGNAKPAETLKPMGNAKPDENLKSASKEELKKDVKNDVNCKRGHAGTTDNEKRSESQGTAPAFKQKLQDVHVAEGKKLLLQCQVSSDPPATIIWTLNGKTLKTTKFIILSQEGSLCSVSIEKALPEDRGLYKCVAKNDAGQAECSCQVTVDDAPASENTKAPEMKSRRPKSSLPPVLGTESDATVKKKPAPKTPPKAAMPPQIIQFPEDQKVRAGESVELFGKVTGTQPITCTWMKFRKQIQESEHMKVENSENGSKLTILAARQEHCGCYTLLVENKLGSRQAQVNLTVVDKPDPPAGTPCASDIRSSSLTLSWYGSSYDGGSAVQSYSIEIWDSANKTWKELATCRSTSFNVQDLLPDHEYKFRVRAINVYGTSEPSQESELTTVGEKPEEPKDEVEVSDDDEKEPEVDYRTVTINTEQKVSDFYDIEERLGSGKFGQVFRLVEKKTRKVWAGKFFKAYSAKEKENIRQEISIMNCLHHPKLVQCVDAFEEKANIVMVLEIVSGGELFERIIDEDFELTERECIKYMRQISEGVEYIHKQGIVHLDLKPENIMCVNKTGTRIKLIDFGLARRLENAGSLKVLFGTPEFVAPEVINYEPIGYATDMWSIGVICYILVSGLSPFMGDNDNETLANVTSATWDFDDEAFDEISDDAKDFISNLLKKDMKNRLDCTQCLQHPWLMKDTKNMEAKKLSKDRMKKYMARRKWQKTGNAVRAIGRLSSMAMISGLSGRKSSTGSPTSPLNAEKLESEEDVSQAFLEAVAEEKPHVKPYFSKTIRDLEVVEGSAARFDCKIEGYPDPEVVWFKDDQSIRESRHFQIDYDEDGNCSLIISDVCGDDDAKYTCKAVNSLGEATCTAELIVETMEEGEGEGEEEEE
# Sequence of Mitogen-activated protein kinase 11 (Homo sapiens) (Q15759 whole entry): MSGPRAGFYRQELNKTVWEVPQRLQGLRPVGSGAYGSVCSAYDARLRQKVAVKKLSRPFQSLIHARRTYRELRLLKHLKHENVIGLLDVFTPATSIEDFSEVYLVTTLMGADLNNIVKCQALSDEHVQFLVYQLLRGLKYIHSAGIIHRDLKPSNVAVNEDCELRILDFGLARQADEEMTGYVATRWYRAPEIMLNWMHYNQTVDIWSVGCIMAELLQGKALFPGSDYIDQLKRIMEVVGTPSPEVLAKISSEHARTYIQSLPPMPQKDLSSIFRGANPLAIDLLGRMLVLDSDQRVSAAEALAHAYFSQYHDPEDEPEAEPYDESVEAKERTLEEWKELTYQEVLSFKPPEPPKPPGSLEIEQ
compound,measurement,setting,value
O=C1Nc2ncccc2/C1=C1/Nc2ncccc2C1=O,Activity,[1],85%
same,GI50,MDA-MB-468,1.14 µM
same,GI50,A498,1.66 µM
same,GI50,[2],2.47 µM
same,GI50,MDA-MB-435,0.198 µM
same,GI50,SNB-19,0.517 µM
same,GI50,KM12,0.387 µM
same,GI50,NCI-H522,2.18 µM
same,Activity,MCF7 [3],0.17%
same,Activity,[4],102%
same,Activity,[5],91%
same,Activity,[6],115%
same,Activity,[7],147%
same,GI50,[8],3.04 µM
same,Activity,MCF7 [9],58.28%
same,inhibition,[10],Active
same,Activity,[11],108%
same,Activity,[12],97%
same,Activity,[13],123%
same,Activity,[14],96%
same,Activity,[15],73%
same,Activity,[16],96%
same,Activity,[17],104%
same,Activity,[18],80%
same,Activity,[19],100%
same,Activity,[20],99%
same,Activity,[21],123%
same,Activity,[22],100%
same,Activity,[23],108%
same,Activity,[24],93%
same,Activity,[25],95%
same,Activity,[26],88%
